Data reported in ChEMBL document CHEMBL4190374, “Structure-Function Evaluation of Imidazopyridine Derivatives Selective for δ-Subunit-Containing γ-Aminobutyric Acid Type A (GABAA) Receptors” (J Med Chem, 2018).
The source made the active and inactive calls. The rule behind the calls is not given here.

Key:
[1] = target: T1, Gamma-aminobutyric acid receptor subunit alpha-6/beta-3/delta (Rattus norvegicus) (UniProt P18506+P30191+P63079); assay: Displacement of [3H]EBOB from rat GABA-A receptor alpha6beta3delta expressed in HEK293 cell membranes at 10 uM after 90 mins by liquid scintillation counting analysis relative to control
In short: (§1)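 Crude membranes from HEK 293 cells transiently Ca-phosphate-transfected with rat subunit cDNAs, harvested at 48 h. Membranes (150-200 µg protein) incubated with 3 nM [3H]EBOB in 50 mM Tris/citrate pH 7.3 plus 0.2 M NaCl. Compound up to 10 µM, final DMSO 0.1%, no GABA, 90 min at 21 °C. Bound radioligand collected by GF/C filtration and counted by scintillation.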

[2] = target: T2, Gamma-aminobutyric acid receptor subunit alpha-6/beta-3 (Rattus norvegicus) (UniProt P30191+P63079); assay: Displacement of [3H]EBOB from rat GABA-A receptor alpha6beta3 expressed in HEK293 cell membranes at 10 uM after 90 mins by liquid scintillation counting analysis relative to control; in short: as §1
[3] = target: T3, Gamma-aminobutyric acid receptor subunit alpha-6/beta-3/gamma-2 (Rattus norvegicus) (UniProt P18508+P30191+P63079); assay: Displacement of [3H]EBOB from rat GABA-A receptor alpha6beta3gamma2 expressed in HEK293 cell membranes at 10 uM after 90 mins by liquid scintillation counting analysis relative to control; in short: as §1
[4] = target: T4, Gamma-aminobutyric acid receptor subunit alpha-6/beta-3 (Rattus norvegicus, UniProt P30191+P63079); assay: Displacement of [3H]EBOB from rat GABA-A receptor alpha6beta3 expressed in HEK293 cell membranes after 90 mins by liquid scintillation counting analysis; in short: as §1
[5] = target: T5, Gamma-aminobutyric acid receptor subunit alpha-6/beta-3/gamma-2 (Rattus norvegicus, UniProt P18508+P30191+P63079); assay: Displacement of [3H]EBOB from rat GABA-A receptor alpha6beta3gamma2 expressed in HEK293 cell membranes after 90 mins by liquid scintillation counting analysis; in short: as §1
[6] = target: T6, Gamma-aminobutyric acid receptor subunit alpha-6/beta-3/delta (Rattus norvegicus, UniProt P18506+P30191+P63079); assay: Displacement of [3H]EBOB from rat GABA-A receptor alpha6beta3delta expressed in HEK293 cell membranes after 90 mins by liquid scintillation counting analysis; in short: as §1
[7] = target: T2, Gamma-aminobutyric acid receptor subunit alpha-6/beta-3 (Rattus norvegicus); assay: Displacement of [3H]EBOB from rat GABA-A receptor alpha6beta3 expressed in HEK293 cell membranes up to 10 uM after 90 mins by liquid scintillation counting analysis relative to control; in short: as §1
[8] = target: T3, Gamma-aminobutyric acid receptor subunit alpha-6/beta-3/gamma-2 (Rattus norvegicus); assay: Displacement of [3H]EBOB from rat GABA-A receptor alpha6beta3gamma2 expressed in HEK293 cell membranes up to 10 uM after 90 mins by liquid scintillation counting analysis relative to control; in short: as §1
[9] = target: T1, Gamma-aminobutyric acid receptor subunit alpha-6/beta-3/delta (Rattus norvegicus); assay: Displacement of [3H]EBOB from rat GABA-A receptor alpha6beta3delta expressed in HEK293 cell membranes up to 10 uM after 90 mins by liquid scintillation counting analysis relative to control; in short: as §1
[10] = target: Gamma-aminobutyric acid receptor subunit alpha-1/beta-3/delta (Rattus norvegicus, UniProt P18506+P62813+P63079); assay: Modulation of rat […] GABA-A receptor alpha1beta3delta expressed in HEK293 cells in presence of GABA by patch-clamp assay; type: cell-based
In short: (§2)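 Rat GABA-A subunits were transiently co-transfected with eGFP into HEK293 cells on coverslips. Fluorescent cells were recorded by whole-cell patch clamp 48 h later; bath pH 7.4, KCl/KOH pipette pH 7.2. Compound was applied at increasing concentrations up to 10 µM with the receptor-specific GABA EC20. Peak currents were fitted logistically for EC50, Hill and % modulation, as mean ± S.E.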

[11] = target: Gamma-aminobutyric acid receptor subunit alpha-4/beta-3/delta (Rattus norvegicus, UniProt P18506+P28471+P63079); assay: Modulation of rat […] GABA-A receptor alpha4beta3delta expressed in HEK293 cells in presence of GABA by patch-clamp assay; type: cell-based; in short: as §2
[12] = target: T7, Gamma-aminobutyric acid receptor subunit alpha-1/beta-3/delta (Rattus norvegicus) (UniProt P18506+P62813+P63079); assay: Modulation of rat […] GABA-A receptor alpha1beta3delta expressed in HEK293 cells up to 10 uM in presence of GABA by patch-clamp assay relative to control; type: cell-based; in short: as §2
[13] = target: T8, Gamma-aminobutyric acid receptor subunit alpha-4/beta-3/delta (Rattus norvegicus) (UniProt P18506+P28471+P63079); assay: Modulation of rat […] GABA-A receptor alpha4beta3delta expressed in HEK293 cells up to 10 uM in presence of GABA by patch-clamp assay relative to control; type: cell-based; in short: as §2
[14] = target: T2, Gamma-aminobutyric acid receptor subunit alpha-6/beta-3 (Rattus norvegicus); assay: Modulation of rat […] GABA-A receptor alpha6beta3 expressed in HEK293 cells up to 10 uM in presence of GABA by patch-clamp assay relative to control; type: cell-based; in short: as §2
[15] = target: T9, Gamma-aminobutyric acid receptor subunit alpha-4/beta-3/gamma-2 (Rattus norvegicus) (UniProt P18508+P28471+P63079); assay: Modulation of rat eGFP-fused GABA-A receptor alpha4beta3gamma2 expressed in HEK293 cells at <=1 uM in presence of GABA by patch-clamp assay relative to control; type: cell-based
[16] = target: T3, Gamma-aminobutyric acid receptor subunit alpha-6/beta-3/gamma-2 (Rattus norvegicus); assay: Modulation of rat eGFP-fused GABA-A receptor alpha6beta3gamma2 expressed in HEK293 cells at <= 1 uM in presence of GABA by patch-clamp assay relative to control; type: cell-based
[17] = target: T10, Gamma-aminobutyric acid receptor subunit alpha-1/beta-3 (Rattus norvegicus) (UniProt P62813+P63079); assay: Modulation of rat […] GABA-A receptor alpha1beta3 expressed in HEK293 cells at <= 10 uM in presence of GABA by patch-clamp assay relative to control; type: cell-based
In short: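 Whole-cell patch clamp on eGFP-co-transfected HEK 293 cells expressing rat subunits, recorded 48 h post-transfection. KCl/KOH-based pipette solution, pH 7.2. Rising compound concentrations up to 10 µM co-applied with the receptor-specific GABA EC20. Peak currents fitted to a logistic function giving EC50, Hill coefficient and % modulation, mean ± S.E. of n experiments.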

[18] = target: T11, Gamma-aminobutyric acid receptor subunit alpha-1/beta-3/gamma-2 (Rattus norvegicus) (UniProt P18508+P62813+P63079); assay: Modulation of rat eGFP-fused GABA-A receptor alpha1beta3gamma2 expressed in HEK293 cells at <= 1 uM in presence of GABA by patch-clamp assay relative to control; type: cell-based
[19] = target: T12, Gamma-aminobutyric acid receptor subunit alpha-4/beta-3 (Rattus norvegicus) (UniProt P28471+P63079); assay: Modulation of rat eGFP-fused GABA-A receptor alpha4beta3 expressed in HEK293 cells at <= 1 uM in presence of GABA by patch-clamp assay relative to control; type: cell-based
[20] = target: Gamma-aminobutyric acid receptor subunit alpha-6/beta-2 (Rattus norvegicus, UniProt P30191+P63138); assay: Displacement of [3H]EBOB from rat GABA-A receptor alpha6beta2 expressed in HEK293 cell membranes after 90 mins by liquid scintillation counting analysis; in short: as §1
[21] = target: Gamma-aminobutyric acid receptor subunit alpha-6/beta-2/delta (Rattus norvegicus, UniProt P18506+P30191+P63138); assay: Displacement of [3H]EBOB from rat GABA-A receptor alpha6beta2delta expressed in HEK293 cell membranes after 90 mins by liquid scintillation counting analysis; in short: as §1
[22] = target: T10, Gamma-aminobutyric acid receptor subunit alpha-1/beta-3 (Rattus norvegicus); assay: Displacement of [3H]EBOB from rat GABA-A receptor alpha1beta3 expressed in HEK293 cell membranes at 10 uM after 90 mins by liquid scintillation counting analysis relative to control; in short: as §1
[23] = target: T11, Gamma-aminobutyric acid receptor subunit alpha-1/beta-3/gamma-2 (Rattus norvegicus); assay: Displacement of [3H]EBOB from rat GABA-A receptor alpha1beta3gamma2 expressed in HEK293 cell membranes at 10 uM after 90 mins by liquid scintillation counting analysis relative to control; in short: as §1
[24] = target: T7, Gamma-aminobutyric acid receptor subunit alpha-1/beta-3/delta (Rattus norvegicus); assay: Displacement of [3H]EBOB from rat GABA-A receptor alpha1beta3delta expressed in HEK293 cell membranes at 10 uM after 90 mins by liquid scintillation counting analysis relative to control; in short: as §1
[25] = target: T12, Gamma-aminobutyric acid receptor subunit alpha-4/beta-3 (Rattus norvegicus); assay: Displacement of [3H]EBOB from rat GABA-A receptor alpha4beta3 expressed in HEK293 cell membranes up to 10 uM after 90 mins by liquid scintillation counting analysis relative to control; in short: as §1
[26] = target: T9, Gamma-aminobutyric acid receptor subunit alpha-4/beta-3/gamma-2 (Rattus norvegicus); assay: Displacement of [3H]EBOB from rat GABA-A receptor alpha4beta3gamma2 expressed in HEK293 cell membranes up to 10 uM after 90 mins by liquid scintillation counting analysis relative to control; in short: as §1
[27] = target: T8, Gamma-aminobutyric acid receptor subunit alpha-4/beta-3/delta (Rattus norvegicus); assay: Displacement of [3H]EBOB from rat GABA-A receptor alpha4beta3delta expressed in HEK293 cell membranes up to 10 uM after 90 mins by liquid scintillation counting analysis relative to control; in short: as §1
[28] = target: Gamma-aminobutyric acid receptor subunit alpha-6/beta-2 (Rattus norvegicus) (UniProt P30191+P63138); assay: Displacement of [3H]EBOB from rat GABA-A receptor alpha6beta2 expressed in HEK293 cell membranes up to 10 uM after 90 mins by liquid scintillation counting analysis relative to control; in short: as §1
[29] = target: Gamma-aminobutyric acid receptor subunit alpha-6/beta-2/delta (Rattus norvegicus) (UniProt P18506+P30191+P63138); assay: Displacement of [3H]EBOB from rat GABA-A receptor alpha6beta2delta expressed in HEK293 cell membranes up to 10 uM after 90 mins by liquid scintillation counting analysis relative to control; in short: as §1
[30] = target: T2, Gamma-aminobutyric acid receptor subunit alpha-6/beta-3 (Rattus norvegicus); assay: (§3) Displacement of [3H]EBOB from rat GABA-A receptor alpha6beta3 expressed in HEK293 cell membranes after 90 mins in presence of GABA by liquid scintillation counting analysis
[31] = target: T4, Gamma-aminobutyric acid receptor subunit alpha-6/beta-3; assay: as §3
[32] = target: T3, Gamma-aminobutyric acid receptor subunit alpha-6/beta-3/gamma-2 (Rattus norvegicus); assay: (§4) Displacement of [3H]EBOB from rat GABA-A receptor alpha6beta3gamma2 expressed in HEK293 cell membranes after 90 mins in presence of GABA by liquid scintillation counting analysis
[33] = target: T5, Gamma-aminobutyric acid receptor subunit alpha-6/beta-3/gamma-2; assay: as §4
[34] = target: T1, Gamma-aminobutyric acid receptor subunit alpha-6/beta-3/delta (Rattus norvegicus); assay: (§5) Displacement of [3H]EBOB from rat GABA-A receptor alpha6beta3delta expressed in HEK293 cell membranes after 90 mins in presence of GABA by liquid scintillation counting analysis
[35] = target: T6, Gamma-aminobutyric acid receptor subunit alpha-6/beta-3/delta; assay: as §5
Rattus norvegicus = species: Rattus norvegicus; assay: Selectivity ratio of IC50 for rat GABA-A receptor alpha6beta3delta expressed in HEK293 cells to IC50 for rat GABA-A receptor alpha6beta2delta expressed in HEK293 cells; type: cell-based
[36] = target: GABA A receptor alpha-6/beta-2/gamma-2 (Rattus norvegicus) (UniProt P18508+P30191+P63138); assay: Displacement of [3H]EBOB from rat GABA-A receptor alpha6beta2gamma2 expressed in HEK293 cell membranes at 10 uM after 90 mins by liquid scintillation counting analysis relative to control; in short: as §1

T5 sequence (P18508 whole entry): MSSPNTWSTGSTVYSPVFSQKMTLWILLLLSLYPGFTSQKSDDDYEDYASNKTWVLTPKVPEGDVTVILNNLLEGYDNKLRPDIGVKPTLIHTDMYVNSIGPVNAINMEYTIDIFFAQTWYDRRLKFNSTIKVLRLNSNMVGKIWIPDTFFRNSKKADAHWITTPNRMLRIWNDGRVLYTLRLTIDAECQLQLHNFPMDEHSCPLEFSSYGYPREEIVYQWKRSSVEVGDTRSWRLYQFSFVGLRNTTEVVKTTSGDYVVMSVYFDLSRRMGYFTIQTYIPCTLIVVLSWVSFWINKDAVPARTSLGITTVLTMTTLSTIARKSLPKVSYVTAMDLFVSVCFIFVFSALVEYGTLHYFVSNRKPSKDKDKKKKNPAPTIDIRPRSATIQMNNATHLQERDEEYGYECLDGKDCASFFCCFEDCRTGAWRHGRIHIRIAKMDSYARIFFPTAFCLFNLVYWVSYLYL
T5 sequence (P30191 whole entry): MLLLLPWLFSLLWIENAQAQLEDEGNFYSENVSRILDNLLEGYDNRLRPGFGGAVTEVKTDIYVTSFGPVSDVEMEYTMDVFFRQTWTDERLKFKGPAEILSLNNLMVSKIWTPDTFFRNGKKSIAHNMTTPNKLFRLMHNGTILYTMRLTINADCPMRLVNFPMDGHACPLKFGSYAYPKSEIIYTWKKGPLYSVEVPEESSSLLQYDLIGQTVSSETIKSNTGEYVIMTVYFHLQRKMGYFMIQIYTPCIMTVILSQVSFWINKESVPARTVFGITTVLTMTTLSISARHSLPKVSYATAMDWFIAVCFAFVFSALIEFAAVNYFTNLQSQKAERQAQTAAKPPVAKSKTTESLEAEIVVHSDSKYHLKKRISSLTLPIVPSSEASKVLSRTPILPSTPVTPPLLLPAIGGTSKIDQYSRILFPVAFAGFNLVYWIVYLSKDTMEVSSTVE
T5 sequence (P63079 whole entry): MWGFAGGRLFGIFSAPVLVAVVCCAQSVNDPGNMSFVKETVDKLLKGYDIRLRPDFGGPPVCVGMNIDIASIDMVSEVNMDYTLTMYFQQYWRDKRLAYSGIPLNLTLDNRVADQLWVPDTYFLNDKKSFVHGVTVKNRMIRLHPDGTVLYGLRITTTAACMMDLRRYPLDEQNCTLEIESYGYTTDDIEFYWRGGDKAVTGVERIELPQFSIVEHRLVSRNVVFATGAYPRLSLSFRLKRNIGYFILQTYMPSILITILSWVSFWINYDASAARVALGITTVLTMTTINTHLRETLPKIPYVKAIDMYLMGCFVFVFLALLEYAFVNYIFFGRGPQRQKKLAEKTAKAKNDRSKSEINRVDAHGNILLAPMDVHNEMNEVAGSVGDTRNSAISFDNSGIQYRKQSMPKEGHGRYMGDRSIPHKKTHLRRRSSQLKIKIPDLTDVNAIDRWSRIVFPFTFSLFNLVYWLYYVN
T6 sequence (P18506 whole entry): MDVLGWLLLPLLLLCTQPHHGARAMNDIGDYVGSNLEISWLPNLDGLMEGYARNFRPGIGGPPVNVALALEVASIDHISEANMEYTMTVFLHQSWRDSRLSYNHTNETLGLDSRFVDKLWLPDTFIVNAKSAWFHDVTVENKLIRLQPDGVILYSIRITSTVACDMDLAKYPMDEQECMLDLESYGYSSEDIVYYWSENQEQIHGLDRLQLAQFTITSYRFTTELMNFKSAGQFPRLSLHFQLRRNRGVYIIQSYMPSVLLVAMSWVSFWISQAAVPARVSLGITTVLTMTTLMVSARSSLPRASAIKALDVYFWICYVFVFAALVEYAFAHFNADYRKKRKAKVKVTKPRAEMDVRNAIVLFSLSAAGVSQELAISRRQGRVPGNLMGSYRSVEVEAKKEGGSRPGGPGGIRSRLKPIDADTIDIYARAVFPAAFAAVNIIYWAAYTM
T6 sequence (P30191 whole entry): as the sequence (P30191 whole entry) above
T6 sequence (P63079 whole entry): as the sequence (P63079 whole entry) above
T4 sequence (P30191 whole entry): as the sequence (P30191 whole entry) above
T4 sequence (P63079 whole entry): as the sequence (P63079 whole entry) above
Gamma-aminobutyric acid receptor subunit alpha-1/beta-3/delta, sequence (P18506 whole entry): as the sequence (P18506 whole entry) above
Gamma-aminobutyric acid receptor subunit alpha-1/beta-3/delta, sequence (P62813 whole entry): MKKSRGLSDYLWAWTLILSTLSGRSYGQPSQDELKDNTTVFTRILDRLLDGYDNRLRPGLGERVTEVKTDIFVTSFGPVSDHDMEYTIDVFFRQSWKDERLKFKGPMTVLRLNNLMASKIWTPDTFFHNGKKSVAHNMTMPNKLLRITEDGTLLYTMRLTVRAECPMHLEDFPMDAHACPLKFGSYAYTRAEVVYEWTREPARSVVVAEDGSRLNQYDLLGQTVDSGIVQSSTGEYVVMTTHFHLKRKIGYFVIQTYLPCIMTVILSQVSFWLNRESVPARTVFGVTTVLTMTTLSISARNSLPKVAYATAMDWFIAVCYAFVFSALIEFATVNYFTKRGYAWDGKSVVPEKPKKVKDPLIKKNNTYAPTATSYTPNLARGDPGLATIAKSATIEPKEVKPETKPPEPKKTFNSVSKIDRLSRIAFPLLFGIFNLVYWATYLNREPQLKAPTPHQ
Gamma-aminobutyric acid receptor subunit alpha-1/beta-3/delta, sequence (P63079 whole entry): as the sequence (P63079 whole entry) above
Gamma-aminobutyric acid receptor subunit alpha-4/beta-3/delta, sequence (P18506 whole entry): as the sequence (P18506 whole entry) above
Gamma-aminobutyric acid receptor subunit alpha-4/beta-3/delta, sequence (P28471 whole entry): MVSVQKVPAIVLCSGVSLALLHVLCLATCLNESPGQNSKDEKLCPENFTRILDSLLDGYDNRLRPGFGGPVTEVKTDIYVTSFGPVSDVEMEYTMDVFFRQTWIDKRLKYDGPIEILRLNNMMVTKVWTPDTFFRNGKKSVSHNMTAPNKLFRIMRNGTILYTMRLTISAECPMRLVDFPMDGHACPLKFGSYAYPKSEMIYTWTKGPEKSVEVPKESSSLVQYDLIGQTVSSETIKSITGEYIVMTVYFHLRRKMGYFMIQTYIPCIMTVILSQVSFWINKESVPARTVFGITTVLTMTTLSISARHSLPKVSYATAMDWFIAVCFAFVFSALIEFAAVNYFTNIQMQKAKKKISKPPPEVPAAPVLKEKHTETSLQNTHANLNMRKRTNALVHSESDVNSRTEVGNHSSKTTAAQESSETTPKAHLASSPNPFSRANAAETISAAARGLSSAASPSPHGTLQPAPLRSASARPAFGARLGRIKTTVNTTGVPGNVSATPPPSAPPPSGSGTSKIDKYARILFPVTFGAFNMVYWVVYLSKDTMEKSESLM
Gamma-aminobutyric acid receptor subunit alpha-4/beta-3/delta, sequence (P63079 whole entry): as the sequence (P63079 whole entry) above
Gamma-aminobutyric acid receptor subunit alpha-6/beta-2/delta, sequence (P18506 whole entry): as the sequence (P18506 whole entry) above
Gamma-aminobutyric acid receptor subunit alpha-6/beta-2/delta, sequence (P30191 whole entry): as the sequence (P30191 whole entry) above
Gamma-aminobutyric acid receptor subunit alpha-6/beta-2/delta, sequence (P63138 whole entry): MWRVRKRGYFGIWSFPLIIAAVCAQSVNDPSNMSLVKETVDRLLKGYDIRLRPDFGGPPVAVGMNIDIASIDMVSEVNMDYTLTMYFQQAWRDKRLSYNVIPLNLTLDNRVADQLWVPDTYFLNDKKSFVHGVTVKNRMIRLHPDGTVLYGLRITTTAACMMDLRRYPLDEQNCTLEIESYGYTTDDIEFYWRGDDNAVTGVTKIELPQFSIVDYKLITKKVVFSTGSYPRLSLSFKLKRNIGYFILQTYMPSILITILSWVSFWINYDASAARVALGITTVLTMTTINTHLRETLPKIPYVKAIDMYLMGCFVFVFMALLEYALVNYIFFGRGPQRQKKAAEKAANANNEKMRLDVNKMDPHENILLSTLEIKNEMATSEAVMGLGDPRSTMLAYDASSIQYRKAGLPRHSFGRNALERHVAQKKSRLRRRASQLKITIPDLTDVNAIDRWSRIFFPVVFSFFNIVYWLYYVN
Gamma-aminobutyric acid receptor subunit alpha-6/beta-2, sequence (P30191 whole entry): as the sequence (P30191 whole entry) above
Gamma-aminobutyric acid receptor subunit alpha-6/beta-2, sequence (P63138 whole entry): as the sequence (P63138 whole entry) above

## O=C(Nc1c(-c2cccs2)nc2ccccn12)c1ccc(OCc2ccccc2)cc1
[1]
  Imax: 54%
[2]
  inhibition: inactive
[3]
  inhibition: inactive

## CCCCOc1ccc(C(=O)Nc2c(-c3cccs3)nc3c(Br)cc(Br)cn23)cc1
[4]
  IC50: 2.5 µM
[5]
  IC50: 5.51 µM
[6]
  IC50: 0.86 µM
[7]
  Imax: 46%
[8]
  Imax: 24%
[9]
  Imax: 71%

## O=C(Nc1c(-c2cccs2)nc2c(Br)cc(Br)cn12)c1ccc(OCCF)cc1
[1]
  Imax: 37%
[2]
  inhibition: inactive
[3]
  Imax: 15%

## O=C(Nc1c(-c2cccs2)nc2ccccn12)c1ccc(Cl)cc1
[1]
  Imax: 20%
[10]
  EC50: 0.86 µM
[11]
  EC50: 0.97 µM
[12]
  Activity: 213%
[13]
  Activity: 231%
[14]
  Activity: 588%
[15]
  Activity: inactive
[16]
  Activity: inactive
[17]
  Activity: inactive
[18]
  Activity: inactive
[19]
  Activity: inactive

## O=C(Nc1c(-c2cccs2)nc2c(Br)cc(Br)cn12)c1ccc(F)cc1
[4]
  IC50: 3.06 µM
[5]
  IC50: 3.39 µM
[6]
  IC50: 1.2 µM
[7]
  Imax: 91%
[8]
  Imax: 103%
[9]
  Imax: 87%

## O=C(Nc1c(-c2cccs2)nc2c(Br)cc(Br)cn12)c1ccc(OCCCF)cc1
[6]
  IC50: 1 µM
[7]
  inhibition: inactive
[8]
  inhibition: inactive
[9]
  Imax: 38%

## O=C(Nc1c(-c2cccs2)nc2c(Br)cc(Br)cn12)c1ccc(OCCCCF)cc1
[6]
  IC50: 0.76 µM
[20]
  IC50: 0.74 µM
[21]
  IC50: 0.27 µM
[22]
  inhibition: inactive
[23]
  inhibition: inactive
[24]
  inhibition: inactive
[25]
  inhibition: inactive
[26]
  inhibition: inactive
[27]
  inhibition: inactive
[28]
  Imax: 33%
[29]
  Imax: 55%
[30]
  Imax: 57%
[31]
  IC50: 1.29 µM
[32]
  Imax: 44%
[33]
  IC50: 1.28 µM
[34]
  Imax: 55%
[35]
  IC50: 0.49 µM
Rattus norvegicus
  Ratio IC50: 3
[2]
  Imax: 11%
[9]
  Imax: 53%
[36]
  inhibition: inactive
[3]
  inhibition: inactive
